Blank lines part the entries; values can stand above or below the compound they belong to. Active and inactive are the calls of the source. The rule behind the calls is not given here.
Columns and labels:
Rattus norvegicus [1] = species: Rattus norvegicus; experiment: Antisecretory activity in rat pylorus ligation-induced ulcer model determined by ratio of total acidity inhibition in drug treated to untreated control; assay type: functional
In short: (§1)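 Sprague Dawley rats (130-150 g) fasted 24 h with water ad libitum; pylorus ligated through a midline incision under ether anesthesia. Dosing oral, 1 h before ligation. Gastric juice free and total acidity titrated against 0.01 N NaOH, with Topfer's reagent and phenolphthalein as indicators. Values expressed as ratio of percent inhibition, treated vs control group.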

Rattus norvegicus [2] = species: Rattus norvegicus; experiment: Inhibition of gastric H+/K(+)-ATPase activity in Sprague-Dawley rat microsomal vesicles at 10 umol; assay type: microsomes; settings: Stomach, Microsome
In short: (§2)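 Rat gastric microsomes were prepared by density gradient and differential centrifugation. The medium held 40 mM Tris-HCl pH 7.4, 2 mM MgCl2, 10 mM KCl (water for blank) and […] vesicular protein. Compound was preincubated 30 min at 37 °C. Tris-ATP at 0.3, 1.0 or 3 mM was then added for 20 min and stopped with chilled 10% TCA. Released Pi was read at 530 nm; % inhibition vs control.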

Rattus norvegicus [3] = species: Rattus norvegicus; experiment: Antisecretory activity in rat pylorus ligation-induced ulcer model determined by ratio of free acidity inhibition in drug treated to untreated control; assay type: functional; in short: as §1
Rattus norvegicus [4] = experiment: Antisecretory activity in rat pylorus ligation-induced ulcer model assessed as inhibition of free acidity of gastric juice at 10 mg/kg; assay type: functional, organism-based; design: dose 10 mg/kg; in short: as §1
Rattus norvegicus [5] = species: Rattus norvegicus; experiment: Inhibition of gastric H+/K(+)-ATPase activity in Sprague-Dawley rat microsomal vesicles at 10 uM in presence of 0.3 mM of ATP; assay type: microsomes; settings: Stomach, Microsome; in short: as §2
Rattus norvegicus [6] = species: Rattus norvegicus; experiment: Inhibition of p-NPPase in Sprague-Dawley rat microsomal vesicles at 10 uM in presence of 3.0 mM of p-NPP; assay type: microsomes; settings: Microsome
In short: (§3)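 Rat gastric microsomes were assayed in 10 mM PIPES/Tris pH 7.0 with 5 mM KCl. Compound was preincubated 30 min at 37 °C. p-NPP at 1.0, 3.0 or 5.0 mM was added and incubated 20 min at 37 °C, then stopped with 0.5 N NaOH. p-Nitrophenol release was read at 410 nm; % inhibition vs control.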

Rattus norvegicus [7] = species: Rattus norvegicus; experiment: Inhibition of p-NPPase in Sprague-Dawley rat microsomal vesicles at 3 uM in presence of 3.0 mM of p-NPP; assay type: microsomes; settings: Microsome; in short: as §3
Rattus norvegicus [8] = species: Rattus norvegicus; experiment: Inhibition of gastric proton pump activity of gastric H(+)/K(+) ATPase in Sprague-Dawley rat microsomal vesicles before washing at 10 uM; assay type: microsomes; settings: Stomach, Microsome
Rattus norvegicus [9] = species: Rattus norvegicus; experiment: Inhibition of gastric H+/K(+)-ATPase activity in Sprague-Dawley rat microsomal vesicles at 3 uM in presence of 3.0 mM of ATP; assay type: microsomes; settings: Stomach, Microsome; in short: as §2
Rattus norvegicus [10] = species: Rattus norvegicus; experiment: Inhibition of gastric proton pump activity of gastric H(+)/K(+) ATPase in Sprague-Dawley rat microsomal vesicles after washing at 10 uM; assay type: microsomes; settings: Stomach, Microsome
Rattus norvegicus [11] = species: Rattus norvegicus; experiment: Inhibition of p-NPPase in Sprague-Dawley rat microsomal vesicles at 10 uM in presence of 1.0 mM of p-NPP; assay type: microsomes; settings: Microsome; in short: as §3
Rattus norvegicus [12] = species: Rattus norvegicus; experiment: Inhibition of p-NPPase in Sprague-Dawley rat microsomal vesicles at 100 uM in presence of 5.0 mM of p-NPP; assay type: microsomes; settings: Microsome; in short: as §3
Rattus norvegicus [13] = species: Rattus norvegicus; experiment: Inhibition of p-NPPase in Sprague-Dawley rat microsomal vesicles at 3 uM in presence of 1.0 mM of p-NPP; assay type: microsomes; settings: Microsome; in short: as §3
Rattus norvegicus [14] = species: Rattus norvegicus; experiment: Inhibition of p-NPPase in Sprague-Dawley rat microsomal vesicles at 10 uM in presence of 5.0 mM of p-NPP; assay type: microsomes; settings: Microsome; in short: as §3
Rattus norvegicus [15] = species: Rattus norvegicus; experiment: Inhibition of p-NPPase in Sprague-Dawley rat microsomal vesicles at 30 uM in presence of 5.0 mM of p-NPP; assay type: microsomes; settings: Microsome; in short: as §3
Rattus norvegicus [16] = species: Rattus norvegicus; experiment: Inhibition of gastric H+/K(+)-ATPase activity in Sprague-Dawley rat microsomal vesicles at 30 uM in presence of 0.3 mM of ATP; assay type: microsomes; settings: Stomach, Microsome; in short: as §2
Rattus norvegicus [17] = species: Rattus norvegicus; experiment: Inhibition of gastric H+/K(+)-ATPase activity in Sprague-Dawley rat microsomal vesicles at 30 uM in presence of 3.0 mM of ATP; assay type: microsomes; settings: Stomach, Microsome; in short: as §2
Rattus norvegicus [18] = species: Rattus norvegicus; experiment: Inhibition of p-NPPase in Sprague-Dawley rat microsomal vesicles at 30 uM in presence of 1.0 mM of p-NPP; assay type: microsomes; settings: Microsome; in short: as §3
Rattus norvegicus [19] = experiment: Antisecretory activity in rat pylorus ligation-induced ulcer model assessed as inhibition of total acidity of gastric juice at 20 mg/kg; assay type: functional, organism-based; design: dose 20 mg/kg; in short: as §1
Rattus norvegicus [20] = species: Rattus norvegicus; experiment: Inhibition of gastric H+/K(+)-ATPase activity in Sprague-Dawley rat microsomal vesicles at 3 uM in presence of 0.3 mM of ATP; assay type: microsomes; settings: Stomach, Microsome; in short: as §2
Rattus norvegicus [21] = species: Rattus norvegicus; experiment: Inhibition of gastric H+/K(+)-ATPase activity in Sprague-Dawley rat microsomal vesicles at 3 uM in presence of 1.0 mM of ATP; assay type: microsomes; settings: Stomach, Microsome; in short: as §2
Rattus norvegicus [22] = species: Rattus norvegicus; experiment: Inhibition of gastric H+/K(+)-ATPase activity in Sprague-Dawley rat microsomal vesicles at 10 uM in presence of 3.0 mM of ATP; assay type: microsomes; settings: Stomach, Microsome; in short: as §2
Rattus norvegicus [23] = species: Rattus norvegicus; experiment: Inhibition of gastric H+/K(+)-ATPase activity in Sprague-Dawley rat microsomal vesicles at 30 uM in presence of 1.0 mM of ATP; assay type: microsomes; settings: Stomach, Microsome; in short: as §2
Rattus norvegicus [24] = species: Rattus norvegicus; experiment: Inhibition of p-NPPase in Sprague-Dawley rat microsomal vesicles at 30 uM in presence of 3.0 mM of p-NPP; assay type: microsomes; settings: Microsome; in short: as §3
Rattus norvegicus [25] = species: Rattus norvegicus; experiment: Inhibition of gastric H+/K(+)-ATPase activity in Sprague-Dawley rat microsomal vesicles at 10 uM in presence of 1.0 mM of ATP; assay type: microsomes; settings: Stomach, Microsome; in short: as §2

inhibition (Rattus norvegicus [2]): 44%
Compound: CC(C)(C)[C@H]1OC(=O)[C@@]2([C@@H](O)c3ccccc3)CCC(=O)N12
Activity (Rattus norvegicus [1]): 0.27 | Activity (Rattus norvegicus [3]): 0.17

inhibition (Rattus norvegicus [5]): 56% | inhibition (Rattus norvegicus [6]): 52% | inhibition (Rattus norvegicus [7]): 28% | inhibition (Rattus norvegicus [8]): 60% | inhibition (Rattus norvegicus [9]): 34% | inhibition (Rattus norvegicus [10]): 90% | inhibition (Rattus norvegicus [11]): 54% | inhibition (Rattus norvegicus [12]): 96% | inhibition (Rattus norvegicus [13]): 28% | inhibition (Rattus norvegicus [14]): 48% | inhibition (Rattus norvegicus [15]): 79% | inhibition (Rattus norvegicus [16]): 75% | inhibition (Rattus norvegicus [17]): 76% | inhibition (Rattus norvegicus [18]): 77% | inhibition (Rattus norvegicus [20]): 38% | inhibition (Rattus norvegicus [21]): 38% | inhibition (Rattus norvegicus [22]): 53% | inhibition (Rattus norvegicus [23]): 71% | inhibition (Rattus norvegicus [24]): 78% | inhibition (Rattus norvegicus [25]): 51%
Compound: COc1ccc2[nH]c([S+]([O-])Cc3ncc(C)c(OC)c3C)nc2c1 (stereo not given)
Activity (Rattus norvegicus [4]): Active | Activity (Rattus norvegicus [19]): Active

inhibition (Rattus norvegicus [2]): 46%
Compound: Cc1ccccc1CN1C(=O)CC[C@H]1C(=O)O
Activity (Rattus norvegicus [1]): 0.89 | Activity (Rattus norvegicus [3]): 0.92

inhibition (Rattus norvegicus [2]): 88%
Compound: CC(C)(C)OC(=O)[C@@H]1CCC(=O)N1Cc1ccccc1Cl
Activity (Rattus norvegicus [1]): 0.27 | Activity (Rattus norvegicus [3]): 0.17

inhibition (Rattus norvegicus [2]): 32%
Compound: O=C(O)[C@@H]1CCC(=O)N1Cc1ccccc1Cl
Activity (Rattus norvegicus [1]): 0.51 | Activity (Rattus norvegicus [3]): 0.66

inhibition (Rattus norvegicus [2]): 34%
Compound: CC(C)(C)OC(=O)N[C@@H](CO)C(=O)O
Activity (Rattus norvegicus [1]): 0.72 | Activity (Rattus norvegicus [3]): 0.71

inhibition (Rattus norvegicus [2]): 59%
Compound: O=C(N[C@@H](COCc1ccccc1)C(=O)O)OCc1ccccc1
Activity (Rattus norvegicus [1]): 0.5 | Activity (Rattus norvegicus [3]): 0.48
